Reference: ChEMBL document CHEMBL3603837, “Indole Glucocorticoid Receptor Antagonists Active in a Model of Dyslipidemia Act via a Unique Association with an Agonist Binding Site” (J Med Chem, 2015)
Calls of active or inactive are those of the source. The rule behind the calls is not given here.

What was measured:
Glucocorticoid receptor [1] = biological target: T1, Glucocorticoid receptor (Homo sapiens, UniProt P04150); assay: Displacement of [3H]-dexamethasone from human glucocorticoid receptor expressed in HEK293 cells by scintillation counting based radioligand competition binding assay; type: cell-based
T1 sequence (P04150 whole entry): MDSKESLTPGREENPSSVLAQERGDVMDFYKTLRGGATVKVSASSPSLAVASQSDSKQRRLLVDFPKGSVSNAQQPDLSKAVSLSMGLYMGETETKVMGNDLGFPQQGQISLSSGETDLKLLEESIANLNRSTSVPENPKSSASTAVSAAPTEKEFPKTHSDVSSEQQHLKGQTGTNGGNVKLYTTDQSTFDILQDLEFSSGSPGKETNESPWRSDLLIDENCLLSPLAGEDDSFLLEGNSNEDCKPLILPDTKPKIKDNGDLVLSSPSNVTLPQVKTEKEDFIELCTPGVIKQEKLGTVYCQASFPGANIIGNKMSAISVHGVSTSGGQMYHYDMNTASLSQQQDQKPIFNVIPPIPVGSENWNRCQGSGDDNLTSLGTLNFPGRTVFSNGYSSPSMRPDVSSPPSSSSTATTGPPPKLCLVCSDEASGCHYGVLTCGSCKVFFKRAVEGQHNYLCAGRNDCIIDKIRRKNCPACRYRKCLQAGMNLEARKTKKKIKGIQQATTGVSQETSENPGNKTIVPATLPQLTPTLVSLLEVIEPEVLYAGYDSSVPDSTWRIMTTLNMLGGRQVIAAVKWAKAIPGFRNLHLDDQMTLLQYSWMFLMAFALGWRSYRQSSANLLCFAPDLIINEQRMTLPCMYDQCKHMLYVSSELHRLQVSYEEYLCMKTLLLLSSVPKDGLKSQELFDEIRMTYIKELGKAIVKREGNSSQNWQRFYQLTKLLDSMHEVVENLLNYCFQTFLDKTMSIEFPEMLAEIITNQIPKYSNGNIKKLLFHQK

Androgen receptor = biological target: T2, Androgen receptor (Homo sapiens, UniProt P10275); assay: biochemical
T2 sequence (P10275 whole entry): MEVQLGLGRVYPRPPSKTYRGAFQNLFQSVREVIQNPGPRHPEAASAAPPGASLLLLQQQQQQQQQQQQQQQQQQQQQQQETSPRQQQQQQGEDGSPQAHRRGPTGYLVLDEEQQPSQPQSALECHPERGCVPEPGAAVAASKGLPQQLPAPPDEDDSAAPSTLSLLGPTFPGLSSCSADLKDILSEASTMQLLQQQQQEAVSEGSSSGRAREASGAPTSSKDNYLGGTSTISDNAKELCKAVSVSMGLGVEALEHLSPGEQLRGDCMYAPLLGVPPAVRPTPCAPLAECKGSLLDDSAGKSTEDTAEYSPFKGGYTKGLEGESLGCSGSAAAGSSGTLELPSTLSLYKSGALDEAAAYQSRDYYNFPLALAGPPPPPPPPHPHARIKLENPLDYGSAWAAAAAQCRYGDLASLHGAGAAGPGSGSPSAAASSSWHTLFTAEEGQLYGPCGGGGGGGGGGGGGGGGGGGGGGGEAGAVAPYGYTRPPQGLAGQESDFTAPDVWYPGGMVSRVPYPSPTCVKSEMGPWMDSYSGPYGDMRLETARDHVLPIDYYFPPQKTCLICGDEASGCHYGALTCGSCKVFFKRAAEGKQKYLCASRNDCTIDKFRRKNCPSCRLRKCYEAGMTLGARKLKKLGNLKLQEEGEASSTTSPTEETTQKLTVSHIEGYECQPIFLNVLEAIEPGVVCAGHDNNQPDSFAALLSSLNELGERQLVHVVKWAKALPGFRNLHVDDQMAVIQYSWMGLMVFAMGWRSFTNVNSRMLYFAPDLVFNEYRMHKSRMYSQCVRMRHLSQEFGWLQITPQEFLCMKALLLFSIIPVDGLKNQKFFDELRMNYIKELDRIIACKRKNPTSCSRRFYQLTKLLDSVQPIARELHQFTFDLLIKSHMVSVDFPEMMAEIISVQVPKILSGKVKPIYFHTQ

Glucocorticoid receptor [2] = biological target: T1, Glucocorticoid receptor; assay: Antagonist activity against glucocorticoid receptor (unknown origin) expressed in HEK293 cells by GRE-dependent luciferase reporter gene assay; type: cell-based
Glucocorticoid receptor [3] = biological target: T3, Glucocorticoid receptor (Rattus norvegicus, UniProt P06536); assay: Antagonist activity against glucocorticoid receptor in rat H4-IIE cells assessed as inhibition of dexamethasone-induced receptor transactivation pre-incubated for 1 hr before dexamethasone addition and measured 24 hrs post dexamethasone stimulation by tyrosine aminotransferase enzyme assay; type: cell-based
T3 sequence (P06536 whole entry): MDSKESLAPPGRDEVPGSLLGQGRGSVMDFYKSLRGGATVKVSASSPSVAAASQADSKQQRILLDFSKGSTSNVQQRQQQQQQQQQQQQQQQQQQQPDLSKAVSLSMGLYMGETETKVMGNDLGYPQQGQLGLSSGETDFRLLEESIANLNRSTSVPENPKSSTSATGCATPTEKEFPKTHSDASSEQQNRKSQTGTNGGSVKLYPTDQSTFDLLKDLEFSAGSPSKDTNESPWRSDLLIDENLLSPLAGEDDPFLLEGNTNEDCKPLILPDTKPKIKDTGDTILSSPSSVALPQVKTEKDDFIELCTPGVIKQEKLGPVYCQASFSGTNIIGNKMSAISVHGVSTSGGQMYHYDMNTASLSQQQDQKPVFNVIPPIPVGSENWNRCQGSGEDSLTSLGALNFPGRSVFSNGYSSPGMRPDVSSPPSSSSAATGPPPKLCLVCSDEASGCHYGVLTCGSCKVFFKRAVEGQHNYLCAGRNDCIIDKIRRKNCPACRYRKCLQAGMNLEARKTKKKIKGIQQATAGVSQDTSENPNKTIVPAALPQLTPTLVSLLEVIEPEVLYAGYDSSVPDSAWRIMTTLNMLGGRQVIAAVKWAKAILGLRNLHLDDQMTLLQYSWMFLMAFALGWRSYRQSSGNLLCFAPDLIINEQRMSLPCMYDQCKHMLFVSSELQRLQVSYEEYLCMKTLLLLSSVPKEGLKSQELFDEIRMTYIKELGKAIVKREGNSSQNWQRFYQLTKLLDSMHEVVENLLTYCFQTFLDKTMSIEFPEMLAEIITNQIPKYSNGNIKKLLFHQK

[4] = biological target: T4, Glucocorticoid receptor (Homo sapiens) (UniProt P04150); assay: Agonist activity at glucocorticoid receptor (unknown origin) expressed in HEK293 cells by GRE-dependent luciferase reporter gene assay; type: cell-based
T4 sequence (whole entry): T1 sequence (P04150 whole entry)

[5] = biological target: T5, Glucocorticoid receptor (Rattus norvegicus) (UniProt P06536); assay: Agonist activity at glucocorticoid receptor in rat H4-IIE cells assessed as receptor transactivation incubated for 24 hrs by tyrosine aminotransferase enzyme assay; type: cell-based
T5 sequence (whole entry): T3 sequence (P06536 whole entry)
Outline: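 Rat hepatoma H4IIEC3 cells grown in DMEM with 10% FBS, plated at 100000 cells/well overnight at 37 °C, 5% CO2, then switched to DMEM/F12 with 5% CS-FBS for 24 h. Test compounds at about 0.09 nM–25 μM for 24 h. Lysates given TAT substrate (4.74 mM L-tyrosine, 13.3 mM α-ketoglutarate, pH 7.6) for 2 h at 37 °C, then KOH. A340 read against a standard curve; EC50 from four-parameter logistic fit.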

[6] = Clearance in rat at 1 mg/kg, iv; type: ADME, organism-based; conditions: in vivo

Ki (Glucocorticoid receptor [1]) [nM]	Ki (Androgen receptor) [nM]	IC50 (Glucocorticoid receptor [2]) [nM]	IC50 (Glucocorticoid receptor [3]) [nM]	Activity [4]	Activity [5]	clearance [6] [mL/min/kg]	SMILES
3.06	401	235	1180				COc1ccccc1-c1c[nH]c2c(NS(C)(=O)=O)cccc12
53.7	905						COc1ccc(F)cc1-c1c(-c2ccccc2)[nH]c2c(NS(C)(=O)=O)cccc12
94.6	496						CS(=O)(=O)Nc1cccc2c(-c3ccc(F)cc3)c[nH]c12
5.04	91	180	76				CS(=O)(=O)Nc1cccc2c(-c3cccc(Cl)c3)c[nH]c12
5.45	697	143	1250	inactive	inactive		COc1ccc(Cl)cc1-c1c[nH]c2c(NS(C)(=O)=O)cccc12

More lines, now with the values behind:

SMILES	Ki (Glucocorticoid receptor [1]) [nM]	Ki (Androgen receptor) [nM]	IC50 (Glucocorticoid receptor [2]) [nM]	IC50 (Glucocorticoid receptor [3]) [nM]	Activity [4]	Activity [5]	clearance [6] [mL/min/kg]
COc1cc(NS(C)(=O)=O)c2[nH]c(C)c(-c3cc(F)ccc3OC)c2c1	115	1120					
COc1cc(F)ccc1-c1c(CN(C)Cc2ccccc2)[nH]c2c(N)cc(F)cc12		4140					
CS(=O)(=O)Nc1cccc2cc[nH]c12	50	355					
COc1cc(NS(C)(=O)=O)c2[nH]c(C)c(-c3ccccc3)c2c1	39.8	4060					
COc1cc(F)ccc1-c1c(C)[nH]c2c(NS(C)(=O)=O)cc(F)cc12	1.32	1130	22	63.4	inactive	inactive	
COc1cc(F)ccc1-c1c(CN(C)Cc2ccccc2)[nH]c2c(NS(C)(=O)=O)cc(C(C)C)cc12	1.22	232	2.76	10.6	inactive	inactive	58.2
COc1cc(F)ccc1-c1c(Cc2ccccc2)[nH]c2c(NS(C)(=O)=O)cc(C(C)C)cc12	0.543	684	7.54	292	inactive	inactive	
COc1cc(F)ccc1-c1c(CN(C)Cc2ccccc2)[nH]c2c(NS(C)(=O)=O)cc(C(C)(C)C)cc12		231		14.4		inactive	
